Activity calls are given as the source filed them. The rule behind the calls is not given here.
Assays:
[1] = target: T1, Urokinase-type plasminogen activator (Homo sapiens, UniProt P00749); assay: Inhibition of human kidney uPA using Z-Gly-Gly-Arg-AMC as substrate measured over 15 mins by fluorescence assay
[2] = target: T2, Epithelial sodium channel subunit alpha (Homo sapiens, UniProt P37088); assay: Inhibition of S-3969-stimulated recombinant human ENaC alpha subunit expressed in HEK293 cells at 10 uM preincubated for 5 mins followed by S-3969 stimulation by FLIPR assay; format: cell-based; settings: hek293, 10 µM
T2 sequence (P37088 whole entry): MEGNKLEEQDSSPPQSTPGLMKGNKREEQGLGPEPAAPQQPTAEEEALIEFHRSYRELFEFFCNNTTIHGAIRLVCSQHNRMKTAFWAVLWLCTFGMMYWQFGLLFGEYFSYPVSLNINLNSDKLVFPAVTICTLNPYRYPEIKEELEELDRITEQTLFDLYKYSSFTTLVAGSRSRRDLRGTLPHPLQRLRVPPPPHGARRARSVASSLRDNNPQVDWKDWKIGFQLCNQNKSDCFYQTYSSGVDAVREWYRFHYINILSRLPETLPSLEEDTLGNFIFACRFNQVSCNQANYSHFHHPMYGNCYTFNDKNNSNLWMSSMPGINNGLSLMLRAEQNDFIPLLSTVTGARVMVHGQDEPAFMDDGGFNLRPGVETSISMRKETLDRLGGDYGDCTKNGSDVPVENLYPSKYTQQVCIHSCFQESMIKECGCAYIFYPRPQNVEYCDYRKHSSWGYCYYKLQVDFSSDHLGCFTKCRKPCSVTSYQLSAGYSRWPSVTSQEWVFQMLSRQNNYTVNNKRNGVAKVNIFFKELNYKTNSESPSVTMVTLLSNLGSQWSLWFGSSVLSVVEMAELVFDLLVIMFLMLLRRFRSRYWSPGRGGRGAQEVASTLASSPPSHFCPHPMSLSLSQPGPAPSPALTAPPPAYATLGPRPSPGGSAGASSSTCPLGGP
How it was run: (§1)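 HEK-293 cells transfected with human ENaC α, β and γ cDNA together, plated at 20 000 cells/well, incubated overnight at 37 °C. Loaded with membrane-potential red dye for 30 min at 37 °C. Compound preincubated 5 min in HEPES-buffered salt solution (pH 7.4, 0.3% DMSO), then stimulated with 1 µM S-3969, read on FLIPR. Signal normalized to agonist alone (100%) and agonist plus 30 µM benzamil (0%). n = 4 wells.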

[3] = target: T3, Epithelial sodium channel subunit beta (Homo sapiens, UniProt P51168); assay: Inhibition of S-3969-stimulated recombinant human ENaC beta subunit expressed in HEK293 cells at 10 uM preincubated for 5 mins followed by S-3969 stimulation by FLIPR assay; format: cell-based; settings: hek293, 10 µM; how it was run: as §1
T3 sequence (P51168 whole entry): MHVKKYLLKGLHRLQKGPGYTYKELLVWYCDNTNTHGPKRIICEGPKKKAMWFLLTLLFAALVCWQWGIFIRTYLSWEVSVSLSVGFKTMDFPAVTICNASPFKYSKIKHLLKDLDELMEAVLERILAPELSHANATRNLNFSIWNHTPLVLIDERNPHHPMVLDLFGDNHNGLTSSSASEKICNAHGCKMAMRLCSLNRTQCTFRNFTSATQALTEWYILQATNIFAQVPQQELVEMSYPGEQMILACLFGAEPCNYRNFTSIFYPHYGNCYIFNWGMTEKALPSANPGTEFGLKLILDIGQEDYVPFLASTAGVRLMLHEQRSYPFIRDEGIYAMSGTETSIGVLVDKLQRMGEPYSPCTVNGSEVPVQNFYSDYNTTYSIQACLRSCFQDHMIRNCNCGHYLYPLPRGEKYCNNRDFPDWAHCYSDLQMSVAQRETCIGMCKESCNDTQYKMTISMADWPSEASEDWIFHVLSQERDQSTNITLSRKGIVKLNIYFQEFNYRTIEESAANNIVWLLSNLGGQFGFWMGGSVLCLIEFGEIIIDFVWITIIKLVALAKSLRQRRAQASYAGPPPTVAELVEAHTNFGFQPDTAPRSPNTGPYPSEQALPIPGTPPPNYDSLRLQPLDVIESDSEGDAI

[4] = target: T4, Epithelial sodium channel subunit gamma (Homo sapiens, UniProt P51170); assay: Inhibition of S-3969-stimulated recombinant human ENaC gamma subunit expressed in HEK293 cells at 10 uM preincubated for 5 mins followed by S-3969 stimulation by FLIPR assay; format: cell-based; settings: hek293, 10 µM; how it was run: as §1
T4 sequence (P51170 whole entry): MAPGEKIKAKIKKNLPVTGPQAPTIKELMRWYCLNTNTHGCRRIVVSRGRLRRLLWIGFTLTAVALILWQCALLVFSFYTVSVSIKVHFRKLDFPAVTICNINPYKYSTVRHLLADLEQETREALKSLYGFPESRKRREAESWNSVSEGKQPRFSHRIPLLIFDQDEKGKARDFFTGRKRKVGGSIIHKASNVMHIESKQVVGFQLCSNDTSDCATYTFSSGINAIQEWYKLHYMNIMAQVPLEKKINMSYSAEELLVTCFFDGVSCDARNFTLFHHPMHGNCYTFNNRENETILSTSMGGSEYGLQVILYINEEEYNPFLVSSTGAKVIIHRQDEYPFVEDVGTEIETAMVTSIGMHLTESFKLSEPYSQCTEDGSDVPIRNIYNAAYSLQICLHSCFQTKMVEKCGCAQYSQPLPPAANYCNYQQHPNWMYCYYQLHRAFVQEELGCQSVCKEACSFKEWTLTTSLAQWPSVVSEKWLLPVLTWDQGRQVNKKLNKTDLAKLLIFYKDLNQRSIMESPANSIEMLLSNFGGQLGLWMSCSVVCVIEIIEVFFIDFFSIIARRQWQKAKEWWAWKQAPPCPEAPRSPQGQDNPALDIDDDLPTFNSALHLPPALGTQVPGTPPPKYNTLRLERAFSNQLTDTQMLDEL

[5] = tested on: Homo sapiens; assay: Antimetastatic activity against human PSC xenografted in BALB/c nu/nu mouse co-implanted with human AsPC1 cells assessed as reduction in metastasis lesions in liver at 75 mg/kg, po administered twice per week via gavage measured after 28 days post first dose by microscopic analysis; format: functional, organism-based
How it was run: (§2)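 Female athymic BALB/c nu/nu mice, 6–8 weeks old. 1×10^6 AsPC-1 and 1×10^6 human pancreatic stellate cells in 50 µL PBS injected into the pancreatic tail. Treatment randomized on day 7 (n = 4/group) for 4 weeks: 10 mg/kg/day ip in 50 mM sodium acetate pH 5.5/10% DMSO/1% Kolliphor HS-15, or gemcitabine 75 mg/kg by oral gavage twice weekly, or vehicle. At kill, liver scored for visible macrometastases, fixed in formalin, and 4 µm sections stained with H&E. Chi-square test.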

[6] = tested on: ASPC1; assay: Antimetastatic activity against human AsPC1 cells xenografted in BALB/c nu/nu mouse co-implanted with human PSC assessed as reduction in metastasis lesions in liver at 75 mg/kg, po administered twice per week via gavage measured after 28 days post first dose by microscopic analysis; format: functional, organism-based; how it was run: as §2
[7] = target: T1, Urokinase-type plasminogen activator; assay: Inhibition of human kidney uPA using chromogenic H-D-Ile-L-Pro-L-Arg-p-nitoraniline as substrate by fluorescence assay
How it was run: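 Enzyme was uPA from human kidney cells at 10 nM final. […] Absorbance change at 405 nm gave initial rates. IC50 from a sigmoidal fit of % residual activity vs log concentration.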

[8] = target: Tissue-type plasminogen activator (Homo sapiens, UniProt P00750); assay: Inhibition of tPA (unknown origin) using chromogenic H-D-Ile-L-Pro-L-Arg-p-nitoraniline as substrate by […]
[9] = target: Plasminogen (Homo sapiens, UniProt P00747); assay: Inhibition of plasmin (unknown origin) using chromogenic H-D-Ile-L-Pro-L-Arg-p-nitoraniline as substrate by […]
[10] = target: Prothrombin (Homo sapiens, UniProt P00734); assay: Inhibition of thrombin (unknown origin) using chromogenic H-D-Ile-L-Pro-L-Arg-p-nitoraniline as substrate by […]
[11] = target: Plasma kallikrein (Homo sapiens, UniProt P03952); assay: Inhibition of human plasma kallikrein using chromogenic L-pyroGlu-L-Pro-L-Arg-p-nitroaniline as substrate by fluorescence assay
[12] = target: Coagulation factor XI (Homo sapiens, UniProt P03951); assay: Inhibition of factor 11a (unknown origin) using chromogenic L-pyroGlu-L-Pro-L-Arg-p-nitroaniline as substrate by […]
[13] = target: Coagulation factor X (Homo sapiens, UniProt P00742); assay: Inhibition of factor 10a (unknown origin) using chromogenic H-D-Ile-L-Pro-L-Arg-p-nitoraniline as substrate by fluorescence assay
[14] = target: Vitamin K-dependent protein C (Homo sapiens, UniProt P04070); assay: Inhibition of activated protein C (unknown origin) using chromogenic L-pyroGlu-L-Pro-L-Arg-p-nitroaniline as substrate by fluorescence assay
[15] = tested on: MDA-MB-231; assay: Cytotoxicity against human MDA-MB-231 cells assessed as reduction in cell viability after 48 hrs by CellTiter 96 Aqueous One solution cell proliferation assay; format: functional, cell-based; settings: MDA-MB-231, 48 h
How it was run: (§3)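 Cells grown in DMEM high glucose with 10% heat-inactivated FCS, seeded at 5000/well and left 18 h. Compounds added at 1 nM–100 µM final (0.2% vehicle), n = 4 wells per concentration, with colour blanks. After 48 h, MTS reagent added for 2 h and A490 read. IC50 from a variable-slope sigmoidal fit.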

[16] = tested on: HepG2; assay: Cytotoxicity against human HepG2 cells assessed as reduction in cell viability after 48 hrs by CellTiter 96 Aqueous One solution cell proliferation assay; format: functional, cell-based; settings: HepG2, 48 h; how it was run: as §3
[17] = tested on: HEK293; assay: Cytotoxicity against HEK293 cells assessed as reduction in cell viability after 48 hrs by CellTiter 96 Aqueous One solution cell proliferation assay; format: cell-based; settings: Homo sapiens, HEK293, 48 h; how it was run: as §3
[18] = tested on: HT-1080; assay: Cytotoxicity against human HT1080 cells assessed as reduction in cell viability after 48 hrs by CellTiter 96 Aqueous One solution cell proliferation assay; format: functional, cell-based; settings: HT-1080, 48 h; how it was run: as §3
[19] = target: Trypsin (Homo sapiens, UniProt P07477+P07478+P35030); assay: Inhibition of trypsin (unknown origin) at 10 nM to 33.3 uM after 30 mins by gel-based ABPP assay; format: protein assay
[20] = target: T1, Urokinase-type plasminogen activator; assay: Inhibition of human kidney uPA after 30 mins by gel-based ABPP assay

Chain of Plasminogen (P00747 97-580 limits assumed): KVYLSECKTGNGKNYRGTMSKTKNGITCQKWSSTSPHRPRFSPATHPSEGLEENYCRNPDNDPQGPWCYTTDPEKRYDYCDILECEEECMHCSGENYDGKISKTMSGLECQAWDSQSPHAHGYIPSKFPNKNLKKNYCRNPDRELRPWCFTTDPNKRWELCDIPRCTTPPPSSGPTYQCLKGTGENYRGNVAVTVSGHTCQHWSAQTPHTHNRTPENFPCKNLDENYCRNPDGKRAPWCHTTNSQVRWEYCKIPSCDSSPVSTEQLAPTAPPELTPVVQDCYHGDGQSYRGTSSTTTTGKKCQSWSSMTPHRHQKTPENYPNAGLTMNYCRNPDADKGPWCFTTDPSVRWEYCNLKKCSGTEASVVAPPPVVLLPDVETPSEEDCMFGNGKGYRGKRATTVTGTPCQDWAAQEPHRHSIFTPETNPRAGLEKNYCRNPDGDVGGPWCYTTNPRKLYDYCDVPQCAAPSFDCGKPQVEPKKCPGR
Chain of Plasminogen (P00747 581-810 limits assumed): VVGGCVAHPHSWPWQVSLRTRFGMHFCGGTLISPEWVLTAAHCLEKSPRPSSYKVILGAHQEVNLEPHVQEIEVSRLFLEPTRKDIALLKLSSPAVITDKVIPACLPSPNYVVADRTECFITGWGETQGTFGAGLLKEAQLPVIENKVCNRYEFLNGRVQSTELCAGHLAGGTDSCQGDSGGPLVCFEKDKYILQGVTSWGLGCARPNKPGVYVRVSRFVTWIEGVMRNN
Chain of Vitamin K-dependent protein C (P04070 43-197 limits assumed): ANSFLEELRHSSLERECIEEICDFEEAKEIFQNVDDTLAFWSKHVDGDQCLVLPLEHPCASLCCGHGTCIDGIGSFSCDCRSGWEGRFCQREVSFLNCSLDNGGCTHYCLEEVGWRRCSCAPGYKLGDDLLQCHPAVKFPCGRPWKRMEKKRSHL
Chain of Vitamin K-dependent protein C (P04070 212-461 limits assumed): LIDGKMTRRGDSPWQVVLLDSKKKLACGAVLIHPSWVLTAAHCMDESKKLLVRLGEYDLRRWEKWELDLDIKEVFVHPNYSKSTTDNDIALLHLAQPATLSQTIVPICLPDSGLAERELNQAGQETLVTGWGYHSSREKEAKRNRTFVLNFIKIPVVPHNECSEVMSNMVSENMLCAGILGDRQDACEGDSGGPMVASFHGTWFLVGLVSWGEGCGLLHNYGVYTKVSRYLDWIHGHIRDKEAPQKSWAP
Chain of Coagulation factor X (P00742 41-179 limits assumed): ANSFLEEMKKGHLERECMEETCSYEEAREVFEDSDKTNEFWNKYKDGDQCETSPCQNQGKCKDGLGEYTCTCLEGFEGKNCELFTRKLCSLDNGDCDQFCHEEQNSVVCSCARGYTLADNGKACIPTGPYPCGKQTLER
Chain of Coagulation factor X (P00742 235-488 limits assumed): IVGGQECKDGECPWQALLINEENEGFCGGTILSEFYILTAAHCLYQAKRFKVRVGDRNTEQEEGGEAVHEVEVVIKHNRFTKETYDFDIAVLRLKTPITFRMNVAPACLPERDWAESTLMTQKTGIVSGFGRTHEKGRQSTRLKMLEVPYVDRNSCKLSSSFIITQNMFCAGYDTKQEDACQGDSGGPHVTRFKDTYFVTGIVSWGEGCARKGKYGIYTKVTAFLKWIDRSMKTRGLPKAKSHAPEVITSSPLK
Chain of Tissue-type plasminogen activator (P00750 whole entry): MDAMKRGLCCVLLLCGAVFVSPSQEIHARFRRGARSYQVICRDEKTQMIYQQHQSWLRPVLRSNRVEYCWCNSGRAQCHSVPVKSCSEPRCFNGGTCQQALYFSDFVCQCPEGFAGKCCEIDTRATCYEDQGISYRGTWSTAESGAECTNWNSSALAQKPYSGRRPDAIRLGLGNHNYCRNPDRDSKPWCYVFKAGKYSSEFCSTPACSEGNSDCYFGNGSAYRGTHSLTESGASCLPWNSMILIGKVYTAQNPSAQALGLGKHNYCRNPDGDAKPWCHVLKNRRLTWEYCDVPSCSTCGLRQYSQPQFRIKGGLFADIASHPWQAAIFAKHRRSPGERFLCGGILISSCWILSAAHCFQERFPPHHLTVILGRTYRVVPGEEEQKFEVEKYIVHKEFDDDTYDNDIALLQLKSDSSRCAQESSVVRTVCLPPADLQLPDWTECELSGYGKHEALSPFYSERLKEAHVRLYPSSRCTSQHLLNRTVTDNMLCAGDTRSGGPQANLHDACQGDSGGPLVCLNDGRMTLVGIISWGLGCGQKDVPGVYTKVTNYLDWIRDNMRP
Chain of Plasma kallikrein (P03952 20-390 limits assumed): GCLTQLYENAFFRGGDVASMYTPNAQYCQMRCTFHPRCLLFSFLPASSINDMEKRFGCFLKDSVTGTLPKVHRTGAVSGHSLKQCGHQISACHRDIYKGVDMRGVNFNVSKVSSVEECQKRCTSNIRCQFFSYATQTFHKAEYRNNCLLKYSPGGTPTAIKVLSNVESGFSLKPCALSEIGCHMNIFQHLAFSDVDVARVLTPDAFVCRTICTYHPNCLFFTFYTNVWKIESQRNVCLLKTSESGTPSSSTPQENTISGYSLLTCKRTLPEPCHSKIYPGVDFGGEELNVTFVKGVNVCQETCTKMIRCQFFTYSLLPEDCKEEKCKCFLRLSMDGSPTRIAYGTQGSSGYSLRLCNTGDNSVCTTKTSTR
Chain of Plasma kallikrein (P03952 391-638 limits assumed): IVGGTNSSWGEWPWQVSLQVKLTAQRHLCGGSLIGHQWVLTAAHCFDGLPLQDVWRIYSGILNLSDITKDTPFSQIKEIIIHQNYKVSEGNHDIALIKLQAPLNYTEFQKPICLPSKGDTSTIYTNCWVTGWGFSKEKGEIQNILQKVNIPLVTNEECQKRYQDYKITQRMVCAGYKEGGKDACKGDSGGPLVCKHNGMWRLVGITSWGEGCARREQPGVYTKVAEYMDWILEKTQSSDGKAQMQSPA
Chain of Coagulation factor XI (P03951 19-387 limits assumed): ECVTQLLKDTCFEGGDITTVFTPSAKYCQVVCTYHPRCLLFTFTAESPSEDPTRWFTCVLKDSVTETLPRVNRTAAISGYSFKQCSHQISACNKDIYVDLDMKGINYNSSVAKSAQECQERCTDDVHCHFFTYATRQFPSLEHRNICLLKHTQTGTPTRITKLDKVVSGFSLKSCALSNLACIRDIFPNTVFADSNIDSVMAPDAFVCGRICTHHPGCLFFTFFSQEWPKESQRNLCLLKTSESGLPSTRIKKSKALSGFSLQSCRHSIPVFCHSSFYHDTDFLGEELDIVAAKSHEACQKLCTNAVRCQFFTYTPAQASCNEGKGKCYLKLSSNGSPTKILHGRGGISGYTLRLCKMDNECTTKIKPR
Chain of Coagulation factor XI (P03951 388-625 limits assumed): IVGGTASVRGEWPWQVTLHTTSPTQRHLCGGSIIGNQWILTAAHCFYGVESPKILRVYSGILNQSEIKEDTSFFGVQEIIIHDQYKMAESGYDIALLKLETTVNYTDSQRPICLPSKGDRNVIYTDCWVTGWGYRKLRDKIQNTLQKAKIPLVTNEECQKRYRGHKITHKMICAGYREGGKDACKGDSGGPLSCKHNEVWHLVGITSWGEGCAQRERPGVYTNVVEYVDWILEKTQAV

CC(C)Nc1ncc(-c2nc(C(=O)NC(=N)N)c(N)nc2N2CCCCCC2)cn1
Ki [1]: 42 nM

N=C(N)NC(=O)c1nc(-c2cccs2)c(N2CCCCCC2)nc1N
Ki [1]: 2420 nM

N=C(N)NC(=O)c1nc(-c2ccsc2)c(N2CCCCCC2)nc1N
Ki [1]: 1030 nM

N=C(N)NC(=O)c1nc(-c2cccnc2F)c(N2CCCCCC2)nc1N
Ki [1]: 1780 nM

N=C(N)NC(=O)c1nc(-c2cc3ccccc3[nH]2)c(N2CCCCCC2)nc1N
Ki [1]: 5670 nM | inhibition (INH) [2]: Not Active | inhibition (INH) [3]: Not Active | inhibition (INH) [4]: Not Active

COc1ncc(-c2nc(C(=O)NC(=N)N)c(N)nc2N2CCCCCC2)c(OC)n1
Ki [1]: 42 nM

CSc1ccc(-c2nc(C(=O)NC(=N)N)c(N)nc2N2CCCCCC2)cc1
Ki [1]: 16400 nM

N=C(N)NC(=O)c1nc(-c2cncc3ccccc23)c(N2CCCCCC2)nc1N
Ki [1]: 3540 nM

N=C(N)NC(=O)c1nc(-c2ccc(C(F)(F)F)cc2)c(N2CCCCCC2)nc1N
Ki [1]: 4260 nM | inhibition (INH) [2]: Not Active | inhibition (INH) [3]: Not Active | inhibition (INH) [4]: Not Active

Nc1ccn([C@@H]2O[C@H](CO)[C@@H](O)C2(F)F)c(=O)n1
Activity [5]: Active | Activity [6]: Active

N=C(N)NC(=O)c1nc(-c2cnn(CCN3CCOCC3)c2)c(N2CCCCCC2)nc1N
Ki [1]: 658 nM

N=C(N)NC(=O)c1nc(-c2cc3ccccc3s2)c(N2CCCCCC2)nc1N
Ki [1]: 3310 nM

N=C(N)NC(=O)c1nc(-c2cnc(NCCO)nc2)c(N2CCCCCC2)nc1N
Ki [1]: 41 nM

N=C(N)NC(=O)c1nc(-c2ccccc2)c(N2CCCCCC2)nc1N
Ki [1]: 5020 nM

COc1cc(OC)cc(-c2nc(C(=O)NC(=N)N)c(N)nc2N2CCCCCC2)c1
Ki [1]: 1320 nM

COc1cc(-c2nc(C(=O)NC(=N)N)c(N)nc2N2CCCCCC2)c(OC)nn1
Ki [1]: 315 nM

Cn1cc(-c2nc(C(=O)NC(=N)N)c(N)nc2N2CCCCCC2)cn1
Ki [1]: 508 nM

N=C(N)NC(=O)c1nc(-c2ccoc2)c(N2CCCCCC2)nc1N
Ki [1]: 166 nM

N=C(N)NC(=O)c1nc(-c2ccco2)c(N2CCCCCC2)nc1N
Ki [1]: 156 nM

N=C(N)NC(=O)c1nc(-c2cc3c(F)cccc3o2)c(N2CCCCCC2)nc1N
Ki [1]: 88 nM | IC50 [7]: 430 nM | IC50 [8]: > 20 µM | IC50 [9]: > 20 µM | IC50 [10]: > 20 µM | IC50 [11]: 16.7 µM | IC50 [12]: 23.3 µM | IC50 [13]: > 50 µM | IC50 [14]: > 50 µM | IC50 [15]: 3.2 µM | IC50 [16]: 68.4 µM | IC50 [17]: 12 µM | IC50 [18]: 2.1 µM

CNc1ncc(-c2nc(C(=O)NC(=N)N)c(N)nc2N2CCCCCC2)cn1
Ki [1]: 43 nM

COc1ccc(-c2nc(C(=O)NC(=N)N)c(N)nc2N2CCCCCC2)c(OC)n1
Ki [1]: 884 nM

COc1ccc(-c2nc(C(=O)NC(=N)N)c(N)nc2N2CCCCCC2)c(OC)c1
Ki [1]: 2200 nM

N=C(N)NC(=O)c1nc(-c2cncnc2)c(N2CCCCCC2)nc1N
Ki [1]: 108 nM | inhibition [19]: Active | IC50 [15]: > 100 µM | IC50 [16]: > 100 µM | IC50 [17]: > 100 µM | IC50 [18]: 37.1 µM | inhibition (INH) [2]: Not Active | inhibition (INH) [3]: Not Active | inhibition (INH) [4]: Not Active | inhibition [20]: Active

N=C(N)NC(=O)c1nc(Nc2ncccn2)c(N2CCCCCC2)nc1N
Ki [1]: 228 nM

N=C(N)NC(=O)c1nc(-c2cnc(N)nc2)c(N2CCCCCC2)nc1N
Ki [1]: 21 nM

N=C(N)NC(=O)c1nc(-c2ccc3c(c2)OCO3)c(N2CCCCCC2)nc1N
Ki [1]: 934 nM

Reference: ChEMBL document CHEMBL4196166 (J Med Chem, 2018)
